Hits are enriched below; roughly 2.4% of the tested compounds scored in any of these assays.
SR-BI HDL uptake: inhibitors of mouse SR-BI mediated HDL lipid uptake. inhibition, % at 12.5 µM. AID 488896. Q61009. ldlA[mSR-BI] CHO cells, DiI-HDL uptake fluorescence, 3 h. 0.96% of 320,000 active;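 active = mean replicate inhibition of at least 70% and a set share of replicates each scoring 70 or more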
Ins promoter up: MIN6 insulin promoter up-regulation | MIN6 insulin promoter-GFP reporter, high-content imaging; active compounds read high | AID 1625 | z-score at 5 µM | 0.3% of 190,000 active;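 active = z-score above 3 at 5 µM with at least 500 cells counted in the well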
SR-BI uptake up: activators of SR-BI mediated HDL lipid uptake; CHO ldlA[mSR-BI] cells, DiI-HDL uptake fluorescence, 3 h; 100 = double the neutral-control signal; activation, % at 12.5 µM; 0.096% of 320,000 active;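 active = mean replicate activation of at least 60% and every replicate at or above 60%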
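Assay system: LDL receptor-deficient CHO ldlA cells overexpressing murine SR-BI / Medium: BSA-supplemented, HEPES-buffered Ham's F12, pH 7.4 / Probe or stimulus: DiI-labelled HDL at 10 µg/mL final / Timing: compound with DiI-HDL co-incubation, 3 h at 37 °C / Technique: bottom-read cell fluorescence after medium removal, ex 550/em 595 nm / Measure: HDL uptake via cellular fluorescence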
Calb FLC: affects C. albicans growth with fluconazole | C. albicans CaCi-2 + fluconazole, Alamar Blue growth, 48 h | growth inhibition, % (no concentration beside the values) | 0.57% of 300,000 active | AID 1979;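 active = growth inhibition above about 58% in most replicates, limit read from the data, passing the limit was not always enough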;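 also: all wells also contain fluconazole at 8 µg/ml as a sub-toxic cotreatment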
HTR2A ag: activates the mouse 5-HT2A serotonin receptor; CHO-K1 mHTR2A beta-arrestin complementation, luminescence; percent of 30 µM serotonin response; activation, % at 7.6 µM; 0.66% of 360,000 active;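 active = activation above a run cutoff, the mean activation of all tested compounds plus 3 SD, cut at about 14% in these data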
Target sequence (P35363 whole entry, looked up): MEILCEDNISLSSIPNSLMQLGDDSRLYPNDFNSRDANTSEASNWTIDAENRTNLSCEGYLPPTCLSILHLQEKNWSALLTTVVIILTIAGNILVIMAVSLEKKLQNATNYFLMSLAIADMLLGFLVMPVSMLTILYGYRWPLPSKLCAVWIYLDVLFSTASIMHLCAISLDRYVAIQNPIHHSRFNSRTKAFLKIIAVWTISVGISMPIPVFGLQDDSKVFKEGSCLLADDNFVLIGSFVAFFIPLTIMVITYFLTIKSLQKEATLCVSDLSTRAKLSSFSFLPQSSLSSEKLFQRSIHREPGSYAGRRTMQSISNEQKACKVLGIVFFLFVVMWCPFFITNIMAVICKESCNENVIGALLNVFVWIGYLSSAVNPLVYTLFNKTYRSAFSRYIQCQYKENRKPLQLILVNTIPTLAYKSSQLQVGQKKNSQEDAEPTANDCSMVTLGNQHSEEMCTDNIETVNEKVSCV
MIN6 prolif-1: inducers of beta-cell replication in MIN6 cells; 0.29% of 330,000 active; AID 2380; proliferation, % at 10 µM; MIN6 cells proliferation, ATPlite luminescence, 48 h; cells starved in 0.2% serum; 100% = growth in 10% serum;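 active = compounds whose signal lies at least 3.5 SD above the mean of all wells on their plate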
MIN6 prolif-2: MIN6 beta-cell replication induction, confirmed. MIN6 beta-cell proliferation, ATPlite luminescence, 48 h; cells kept in 0.2% serum; scaled between 0.2% and 10% serum. shares compounds with MIN6 prolif-1. 920 tested, under 10 active. proliferation increase, % at 50 µM;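 active = proliferation increase above 40% at any of the four tested concentrations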
Numbers stand for hits; – = inactive; ? = inconclusive; · = no result given.

SMILES | SR-BI HDL uptake | Ins promoter up | SR-BI uptake up | Calb FLC | HTR2A ag | MIN6 prolif-1 | MIN6 prolif-2
c1ccc(CNc2ncnc3sccc23)cc1 | – | · | – | – | – | – | ·
CCOC(=O)c1ccccc1OCc1cc(/C=N/n2cncn2)ccc1OC | – | · | – | – | – | 7.8 | –
NC(=S)NN=C1c2cc(S(=O)(=O)N3CCOCC3)ccc2-c2ccc(S(=O)(=O)N3CCOCC3)cc21 | – | – | – | – | – | – | ·
O=C(CCCNC(=O)c1ccc(Cl)cc1)NCc1ccccc1F | · | · | · | – | – | – | ·
CCn1nc(C)c(CN2CCC(n3nccc3NC(=O)Cc3ccccc3)CC2)c1C | – | · | – | – | – | – | ·
CCNc1nc(N)c(C(=C(C#N)C#N)c2ccccc2)s1 | – | – | – | – | – | 7.3 | –
CC(NC(=S)Nc1ccc(S(=O)(=O)N2CCOCC2)cc1)C1CC2CCC1C2 (stereo not given) | – | · | – | – | – | – | ·
Cc1cc(C)nc(NS(=O)(=O)c2ccc(NC(=O)CCN3C(=O)c4ccccc4C3=O)cc2)n1 | – | – | – | – | – | 8.2 | –
Cc1nc(N2CCCCC2)c2sc(=S)n(C)c2n1 | – | – | – | – | – | 8.9 | –
CCOC(=O)c1c(S(=O)(=O)NCC(=O)Nc2ccccc2OC)c(C)n(C)c1C | – | · | – | – | – | 13 | –
CCOC(=O)C1CCN(C(=O)CC(NS(=O)(=O)c2ccc(OC)cc2)C(C)C)CC1 (stereo not given) | – | – | – | – | – | 6.2 | –
CCCCn1nnnc1C1(C)CCC(=O)N1CCCN1CCOCC1 (stereo not given) | · | · | · | · | – | · | ·
CCCCN(C=O)c1c(CC)nc2ccc(C(=O)N3CCN(c4ccccc4)CC3)cn12 | · | · | · | · | – | · | ·
Cc1[nH]c2ccccc2c1C(=O)NS(=O)(=O)Nc1ccc(F)cc1 | – | – | – | – | – | 8.8 | –
Nc1c(C(=O)N/N=C/c2ccccc2)cnn1-c1ccccc1 | – | – | – | – | – | – | ·
COc1ccccc1CC(=O)NC1CC1 | – | · | – | – | – | – | ·
OCCC1CN(Cc2c(F)cccc2Cl)CCN1C1CCCC1 (stereo not given) | – | – | – | – | – | 8.1 | –
C[n+]1ccc(/C=C/c2c[nH]c3ccc(F)cc23)cc1 | · | · | · | – | – | – | ·
CCn1c(Oc2ccc(F)cc2)nc2c1c(=O)n(C)c(=O)n2C | – | · | – | – | – | 7.3 | –
Cc1ccc(-c2cc(C(F)F)n3ncc(C(=O)N4CCCc5ccccc54)c3n2)cc1 | – | – | – | – | – | 7.8 | –
CSCCC(NC(=O)c1ccccc1Cl)C(=O)N1CCC1 (stereo not given) | – | · | – | – | – | – | ·
O=C(O)Cc1cn(Cc2ccc(F)cc2)c2ccccc12 | – | – | – | – | – | 7.4 | –
CCOC(=O)c1c(C)[nH]c(C)c1C(=O)COC(=O)[C@@H](NC(=O)c1ccccc1OCC)C(C)C | – | – | – | – | – | 7.4 | –
CCN(CC)c1nc(C)nc2c1sc(=S)n2C | – | – | – | – | – | 8.0 | –
Cc1cc(C)c2c(c1)/C(=N/NC(=O)c1ccc(O)cc1)CCC2 | – | – | – | – | – | – | ·
SMILES | SR-BI HDL uptake | Ins promoter up | SR-BI uptake up | Calb FLC | HTR2A ag | MIN6 prolif-1 | MIN6 prolif-2
CC1CN(Cc2ccccc2)c2ccccc2NC1=S (stereo not given) | – | – | – | ? | – | 0.0 | –
Cc1ccn(CC(=O)N2CCCC(N3CCN(c4cccc(C(F)(F)F)c4)CC3)C2)n1 (stereo not given) | · | · | · | · | – | · | ·
Cc1ccc(Cc2c(-c3cccc(Cl)c3)nc3c4ccccc4ccn23)cc1 | · | · | · | · | – | · | ·
COc1ccc(C(=O)COC(=O)c2cc(S(=O)(=O)N3CCCCC3)ccc2N2CCOCC2)c(OC)c1 | – | · | – | – | – | 11.1 | –
Cc1ccc(-c2cc(-c3nnc(SCC(=O)NCC(C)C)n3N)c3ccccc3n2)cc1 | – | · | – | – | – | – | ·
COCCN1C[C@@H](CO)O[C@@H](n2cnc3c(N4CCCC4)ncnc32)C1 | · | · | · | · | – | · | ·
CC(=O)N1c2ccc(S(=O)(=O)N3CCCC3)cc2CC1C(=O)NC(C)C (stereo not given) | – | · | – | – | – | 12.6 | –
COc1cc(O)oc1C=Nc1ccc(C(F)(F)F)cc1 | – | – | – | – | – | – | ·
COc1ccc(-c2csc(NC(=O)CCN3C(=O)C4CC=CCC4C3=O)n2)cc1OC (stereo not given) | – | · | – | – | – | 13 | –
CCCCCCNC(=O)Nc1ccccc1 | – | – | – | – | – | 8.2 | –
C[C@H](CO)N1C[C@H](C)[C@@H](CN(C)Cc2ccc(Cl)c(Cl)c2)Oc2c(NS(=O)(=O)c3cccs3)cccc2C1=O | – | · | – | · | – | – | ·
Fc1cccc(Nc2nc3ccccc3n3nnnc23)c1 | – | – | – | – | – | 13 | –
Cc1ccccc1-c1nc(CN2CCN(C(=O)c3ccco3)CC2)c(C)o1 | – | · | – | – | – | 8.9 | –
COc1cccc(NC(=O)NC2CCN(Cc3nnnn3Cc3ccc4c(c3)OCO4)CC2)c1 | – | – | – | – | – | – | ·
Cc1ccc2nc(NC(=O)C3CCN(S(=O)(=O)c4cc([N+](=O)[O-])ccc4Cl)CC3)sc2c1 | – | ? | – | – | – | – | ·
CCOC(=O)C1CCN(C(=O)c2ccc(C)o2)CC1 | – | · | – | · | – | 9.3 | –
COc1cccc(N2C(=O)C(Cc3c[nH]c4ccccc34)NC2=S)c1 (stereo not given) | – | – | – | – | – | – | ·
NNC(=O)c1nc(-c2ccccc2)n2c1CCCCC2 | – | · | – | – | – | – | ·
O=S(=O)(c1cccc(NC(=S)Nc2ccc(Br)cc2Cl)c1)N1CCOCC1 | – | – | – | – | – | – | ·
Cc1cc(-c2ccccc2)nc(N/N=C/c2cccnc2)n1 | – | – | – | – | – | – | ·
Fc1ccc(-n2c(-c3ccc4ccccc4n3)n[nH]c2=S)cc1 | – | – | – | – | – | 7.9 | –
COc1ccc(COC(=O)C2=C(C)NC(=O)NC2c2ccc(OC)c(OC)c2)cc1 (stereo not given) | – | · | – | – | – | 6.2 | –
O=C(N/N=C/c1ccccc1)c1cccc2ccccc12 | – | · | – | – | – | – | ·
COc1ccc(-c2csc3ncnc(N4CCN(C(=O)c5ccco5)CC4)c23)cc1 | – | · | – | – | – | 11 | –
N#Cc1c2c(c(NCCN3CCOCC3)n3c1nc1ccccc13)CCCC2 | – | – | – | – | – | 7.5 | –
CC(=O)Nc1cccc(-c2cnc(N)c(C(=O)c3cccnc3)n2)c1 | – | · | – | · | – | 11 | –
CCCCOC(=O)c1ccc(NC(=O)COC(=O)CSc2nc(C)cc(C)n2)cc1 | – | – | – | – | – | – | ·

Source: PubChem BioAssay
